Calls of active or inactive are those of the source. The calls are words filed in the database; no cut-off is given here.
Legend:
[1] = Cmax in mouse lung at 50 mg/kg, sc; type: ADME, organism-based; parameters: dose 50 mg/kg, route subcutaneous
[2] = Volume of distribution at steady state in mouse at 2 mg/kg, iv; type: ADME, organism-based; details: in vivo, read-out: Vdss
Staphylococcus aureus [3] = assay: Potentiation of imipenem-induced antibacterial activity against methicillin-resistant Staphylococcus aureus COL MB 5393 infected in neutropenic balb/c mouse assessed as log reduction in bacterial burden in kidney at 50 mg/kg, sc administered three times per day at 2, 5 and 8 hrs post challenge cotreated with imipenem measured 24 hrs post challenge; type: functional
[4] = Clearance in mouse at 2 mg/kg, iv; type: ADME, organism-based; details: in vivo
[5] = Tmax in mouse spleen at 50 mg/kg, sc; type: ADME, organism-based
[6] = Terminal half life in rat at 1 mg/kg, iv; type: ADME, organism-based; details: in vivo, read-out: beta t1/2 (converted)
Staphylococcus aureus [7] = assay: Potentiation of imipenem-induced antibacterial activity against methicillin-resistant Staphylococcus aureus COL MB 5393 infected in sc dosed neutropenic balb/c mouse assessed as reduction in bacterial burden in kidney administered three times per day at 2, 5 and 8 hrs post challenge cotreated with imipenem measured 24 hrs post challenge; type: functional, organism-based
[8] = AUC (0 to x) in mouse kidney at 50 mg/kg, sc; type: ADME, organism-based
[9] = Tmax in mouse kidney at 50 mg/kg, sc; type: ADME, organism-based
[10] = AUC (0 to x) in mouse lung at 50 mg/kg, sc; type: ADME, organism-based
Staphylococcus aureus [11] = assay: Potentiation of imipenem-induced antibacterial activity against methicillin-resistant Staphylococcus aureus COL MB 5393 infected in neutropenic balb/c mouse assessed as reduction in bacterial burden in kidney at 12.5 mg/kg, sc administered three times per day at 2, 5 and 8 hrs post challenge cotreated with imipenem measured 24 hrs post challenge; type: functional, organism-based
Staphylococcus aureus [12] = assay: Potentiation of imipenem-induced antibacterial activity against methicillin-resistant Staphylococcus aureus COL MB 5393 infected in neutropenic balb/c mouse assessed as log reduction in bacterial burden in kidney at 25 mg/kg, sc administered three times per day at 2, 5 and 8 hrs post challenge cotreated with imipenem measured 24 hrs post challenge; type: functional
[13] = AUC (0 to x) in mouse blood at 50 mg/kg, sc; type: ADME, organism-based
[14] = Clearance in rat at 1 mg/kg, iv; type: ADME, organism-based; details: in vivo
[15] = AUC (0 to infinity) in mouse at 2 mg/kg, iv; type: ADME, organism-based; parameters: dose 2 mg/kg, time infinity, route intravenous; details: in vivo
[16] = Cmax in mouse kidney at 50 mg/kg, sc; type: ADME, organism-based; parameters: dose 50 mg/kg, route subcutaneous
[17] = Cmax in mouse blood at 50 mg/kg, sc; type: ADME, organism-based; parameters: dose 50 mg/kg, route subcutaneous
[18] = Terminal half life in mouse at 2 mg/kg, iv; type: ADME, organism-based; details: in vivo, read-out: beta t1/2 (converted)
[19] = Ratio of Cmax in mouse spleen to Cmax in mouse blood at 50 mg/kg, sc; type: ADME, organism-based
Staphylococcus aureus [20] = assay: Growth inhibition of methicillin-resistant Staphylococcus aureus COL after 20 hrs
How it was run: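 MRSA COL grown with compound alone, with no antibiotic added. Growth read by OD600. The value is the minimum concentration that inhibits 95% of growth (iMITC95).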

[21] = Volume of distribution at steady state in rat at 1 mg/kg, iv; type: ADME, organism-based; details: in vivo, read-out: Vdss
[22] = Tmax in mouse liver at 50 mg/kg, sc; type: ADME, organism-based
[23] = Inhibition of TarO in methicillin-resistant Staphylococcus aureus membranes assessed as reduction in C55-P-P-GlcNAc production using C55-P as substrate in presence of UDP-GlcNAc by LC-MS analysis
[24] = AUC (0 to x) in mouse liver at 50 mg/kg, sc; type: ADME, organism-based
[25] = test system: Staphylococcus aureus subsp. aureus COL; assay: Inhibition of methicillin-resistant Staphylococcus aureus COL TarO assessed as compound concentration required for potentiation of imipenem-mediated bacterial growth inhibition by 95% after 20 hrs
How it was run: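 MRSA COL grown with compound in the presence of imipenem at 4 μg/mL. Growth read by OD600. The value is the minimum concentration that inhibits 95% of growth (sMITC95).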

[26] = Tmax in mouse blood at 50 mg/kg, sc; type: ADME, organism-based
[27] = AUC (0 to infinity) in rat at 1 mg/kg, iv; type: ADME, organism-based; parameters: dose 1 mg/kg, time infinity, route intravenous; details: in vivo
[28] = Cmax in mouse spleen at 50 mg/kg, sc; type: ADME, organism-based; parameters: dose 50 mg/kg, route subcutaneous
Mus musculus = assay: Toxicity in mouse at 50 mg/kg, sc; type: organism-based; details: in vivo
Staphylococcus aureus [29] = assay: Antibacterial activity against methicillin-resistant Staphylococcus aureus COL MB 5393 infected in neutropenic balb/c mouse assessed as reduction in bacterial burden in kidney at 12.5 to 50 mg/kg, sc administered three times per day at 2, 5 and 8 hrs post challenge measured 24 hrs post challenge; type: functional, organism-based
[30] = Cmax in mouse liver at 50 mg/kg, sc; type: ADME, organism-based; parameters: dose 50 mg/kg, route subcutaneous
[31] = Ratio of AUC (0 to x) in mouse spleen to AUC (0 to x) in mouse blood at 50 mg/kg, sc; type: ADME, organism-based; details: read-out: Ratio AUC
[32] = AUC (0 to x) in mouse spleen at 50 mg/kg, sc; type: ADME, organism-based
[33] = Tmax in mouse lung at 50 mg/kg, sc; type: ADME, organism-based

## C[C@H]1[C@@H](c2cccc(C(F)(F)F)c2)OC(=O)N1C(=O)NCc1cncc2ccccc12
[1]
  Cmax: 43.7 µM
[2]
  Vd: 13.1 to 13.5 L/kg
Staphylococcus aureus [3]
  log(activity): 2.5
[4]
  clearance: 61 to 61.4 mL/min/kg
[5]
  Tmax: 1 h
[6]
  half-life: 102 min
Staphylococcus aureus [7]
  Activity: Dose-dependent effect
[8]
  AUC: 336 µM·h
[9]
  Tmax: 1 h
[10]
  AUC: 123 µM·h
Staphylococcus aureus [11]
  Activity: inactive
Staphylococcus aureus [12]
  log(activity): 2
[13]
  AUC: 9.9 µM·h
[14]
  clearance: 92.7 to 93 mL/min/kg
[15]
  AUC(0-inf): 1.26 µM·h
[16]
  Cmax: 95 µM
[17]
  Cmax: 4.9 µM
[18]
  half-life: 384 min
[19]
  Kp: 6 to 8
Staphylococcus aureus [20]
  MITC95: > 200 µM
[21]
  Vd: 6.6 L/kg
[22]
  Tmax: 1 h
[23]
  IC50: 162 nM
[24]
  AUC: 322 µM·h
[25]
  MITC95: 250 nM
[26]
  Tmax: 30 min
[27]
  AUC(0-inf): 0.42 µM·h
[28]
  Cmax: 29 µM
Mus musculus
  Activity: Non-Toxic
Staphylococcus aureus [29]
  Activity: inactive
[30]
  Cmax: 101 µM
[31]
  Kp: 6 to 8
[32]
  AUC: 75 µM·h
[33]
  Tmax: 42 min

— ChEMBL document CHEMBL4049414, “Can We Make Small Molecules Lean? Optimization of a Highly Lipophilic TarO Inhibitor” (J Med Chem, 2017)
